Laboratory results taken from ChEMBL document CHEMBL1157455, “Synthesis and anti-hepatitis B virus evaluation of novel ethyl 6-hydroxyquinoline-3-carboxylates in vitro” (Bioorg Med Chem, 2008).
pIC50: −log10 of the molar value. Values belong to the molecule of their own block, whether it stands above or below them. The source made the active and inactive calls. The calls are words filed in the database; no cut-off is given here.

Legend:
[1] = Cytotoxicity against human HepG2.2.15 cells after 9 days by MTT assay; type: cell-based, HepG2 2.2.15; conditions: read-out: TC50
Summary of the method: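 HepG2.2.15 cells were treated as in the antiviral assay (RPMI 1640, 2% FBS, daily renewal), with untreated controls on each plate. Viability after 9 days of treatment was read from neutral red uptake as absorbance at 510 nm relative to untreated cells. TC50 is the 50% cytotoxic concentration.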

Hepatitis B virus [2] = experiment: Antiviral activity against HBV assessed as inhibition of viral e-antigen production by enzyme immunoassay; type: functional, organism-based
Summary of the method: (§1)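 Confluent HepG2.2.15 cells were treated with varied doses in RPMI 1640 plus 2% FBS, with fresh medium and drug each day for 8 days. Secreted HBeAg or HBsAg in the supernatant was measured by semiquantitative enzyme immunoassay, giving a 50% inhibitory concentration (IC50).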

Hepatitis B virus [3] = experiment: Antiviral activity against HBV assessed as inhibition of viral DNA replication by Southern blot; type: functional, organism-based
Summary of the method: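 Confluent HepG2.2.15 cultures were dosed across a range of concentrations in RPMI 1640 with 2% FBS. Medium and compound were renewed daily for 8 days. Intracellular HBV DNA was quantified by Southern blot hybridization and IC50 was taken as the 50% inhibitory concentration.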

[4] = Selectivity index, ratio of TC50 for human HepG2.2.15 cells to IC50 for HBV e-antigen production
Summary of the method: (§2)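 SI = TC50/IC50. TC50 is the 50% cytotoxic concentration in HepG2.2.15 cells by neutral red uptake after 9 days. IC50 comes from the 8-day HepG2.2.15 treatment in RPMI 1640 with 2% FBS, read by Southern blot for DNA or by enzyme immunoassay for secreted HBeAg or HBsAg.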

[5] = Selectivity index, ratio of TC50 for human HepG2.2.15 cells to IC50 for HBV DNA replication; summary of the method: as §2
Hepatitis B virus [6] = experiment: Antiviral activity against HBV assessed as inhibition of viral surface-antigen production by enzyme immunoassay; type: functional, organism-based; summary of the method: as §1
[7] = Selectivity index, ratio of TC50 for human HepG2.2.15 cells to IC50 for HBV surface antigen production; summary of the method: as §2
Hepatitis B virus [8] = experiment: Antiviral activity against HBV assessed as inhibition of viral surface-antigen production at <60 uM by enzyme immunoassay; type: functional, organism-based

pIC50 (Hepatitis B virus [2]): 4.79
pIC50 (Hepatitis B virus [3]): 4.51
SMILES: CCOC(=O)c1cc2c(Cn3ccnc3C)c(O)c(OC)cc2nc1CSc1ccc(F)cc1
CC50 at 216 h [1]: 78.5 µM
Ratio [4]: 4.8
Ratio [5]: 2.6

pIC50 (Hepatitis B virus [3]): 4.62
SMILES: CCOC(=O)c1cc2c(CN3CCCCC3)c(O)c(OC)cc2nc1CSc1ccc(F)c(F)c1
CC50 at 216 h [1]: 135 µM
Ratio [5]: 5.6

pIC50 (Hepatitis B virus [6]): 4.95
SMILES: CCOC(=O)c1cc2c(CN3CCN(C)CC3)c(O)c(OC)cc2nc1CSc1ccc(F)c(F)c1
CC50 at 216 h [1]: 55.3 µM
Ratio [7]: 4.9

pIC50 (Hepatitis B virus [3]): 4.34
SMILES: CCOC(=O)c1cc2c(CN3CCCCC3)c(O)c(OC)cc2nc1CSc1ccccc1
CC50 at 216 h [1]: 60.7 µM
Ratio [5]: 1.3
Activity (Hepatitis B virus [8]): inactive

pIC50 (Hepatitis B virus [2]): 4.96
pIC50 (Hepatitis B virus [6]): 5.24
SMILES: CCOC(=O)c1cc2c(CN3CCOCC3)c(O)c(OC)cc2nc1CSc1ccc(F)c(F)c1
CC50 at 216 h [1]: 79.7 µM
Ratio [4]: 7.3
Ratio [7]: 13.7

pIC50 (Hepatitis B virus [2]): 5.03
pIC50 (Hepatitis B virus [3]): 4.99
pIC50 (Hepatitis B virus [6]): 5.07
SMILES: CCOC(=O)c1cc2c(CN3CCCC3)c(O)c(OC)cc2nc1CSc1ccc(F)cc1
CC50 at 216 h [1]: 47.3 µM
Ratio [4]: 5.1
Ratio [5]: 4.6
Ratio [7]: 5.6

pIC50 (Hepatitis B virus [2]): 4.79
pIC50 (Hepatitis B virus [3]): 5.03
SMILES: CCOC(=O)c1cc2c(Cn3ccnc3)c(O)c(OC)cc2nc1CSc1ccc(F)c(F)c1
CC50 at 216 h [1]: 133 µM
Ratio [4]: 8.1
Ratio [5]: 14.1

pIC50 (Hepatitis B virus [2]): 4.68
pIC50 (Hepatitis B virus [3]): 4.97
pIC50 (Hepatitis B virus [6]): 4.60
SMILES: CCOC(=O)c1cc2c(CN3CCCC3)c(O)c(OC)cc2nc1C[S+]([O-])c1ccc(F)cc1 (configuration not stated)
CC50 at 216 h [1]: 166 µM
Ratio [4]: 7.9
Ratio [5]: 15.5
Ratio [7]: 6.6

pIC50 (Hepatitis B virus [3]): 5.28
SMILES: CCOC(=O)c1cc2c(CN3CCCC3)c(O)c(OC)cc2nc1C[S+]([O-])c1ccc(F)c(F)c1 (configuration not stated)
CC50 at 216 h [1]: 16.5 µM
Ratio [5]: 3.1

The remaining lines, values behind:

SMILES: CCOC(=O)c1cc2c(CN3CCCC3)c(O)c(OC)cc2nc1CSc1ccccn1
CC50 at 216 h [1]: 17.5 µM

SMILES: CCOC(=O)c1cc2c(Cn3ccnc3)c(O)c(OC)cc2nc1C[S+]([O-])c1ccc(F)c(F)c1 (configuration not stated)
pIC50 (Hepatitis B virus [3]): 4.90
CC50 at 216 h [1]: 90.8 µM
Ratio [5]: 7.3

SMILES: CCOC(=O)c1cc2c(Cn3ccnc3)c(O)c(OC)cc2nc1C[S+]([O-])c1cccc(OC)c1 (configuration not stated)
CC50 at 216 h [1]: 194 µM
pIC50 (Hepatitis B virus [6]): 4.48
Ratio [7]: 5.9

SMILES: CCOC(=O)c1cc2c(CN(C)C)c(O)c(OC)cc2nc1C[S+]([O-])c1ccc(F)cc1 (configuration not stated)
pIC50 (Hepatitis B virus [3]): 4.66
CC50 at 216 h [1]: 90.4 µM
pIC50 (Hepatitis B virus [6]): 4.44
Ratio [5]: 4.1
Ratio [7]: 2.5

SMILES: Nc1ccn([C@@H]2CS[C@H](CO)O2)c(=O)n1 [LAMIVUDINE]
pIC50 (Hepatitis B virus [3]): 3.51
CC50 at 216 h [1]: 2210 µM
Ratio [5]: 7.1

SMILES: CCOC(=O)c1cc2c(Cn3ccnc3)c(O)c(OC)cc2nc1CSc1ccc(F)cc1
pIC50 (Hepatitis B virus [3]): 4.38
CC50 at 216 h [1]: 202 µM
pIC50 (Hepatitis B virus [6]): 4.37
Ratio [5]: 6.2
Ratio [7]: 6

SMILES: CCOC(=O)c1cc2c(CN3CCCC3)c(O)c(OC)cc2nc1C[S+]([O-])c1ccccn1 (configuration not stated)
CC50 at 216 h [1]: 9.4 µM

SMILES: CCOC(=O)c1cc2c(Cn3ccnc3)c(O)c(OC)cc2nc1CSc1ccc(OC)c(OC)c1
CC50 at 216 h [1]: 189 µM

SMILES: CCOC(=O)c1cc2c(CN(C)C)c(O)c(OC)cc2nc1CSc1ccc(F)cc1
pIC50 (Hepatitis B virus [3]): 4.48
CC50 at 216 h [1]: 120 µM
pIC50 (Hepatitis B virus [6]): 4.76
Ratio [5]: 3.7
Ratio [7]: 6.9

SMILES: CCOC(=O)c1cc2c(Cn3ccnc3)c(O)c(OC)cc2nc1C[S+]([O-])c1ccc(F)cc1 (configuration not stated)
pIC50 (Hepatitis B virus [2]): 4.01
pIC50 (Hepatitis B virus [3]): 5.33
CC50 at 216 h [1]: 160 µM
Ratio [4]: 1.6
pIC50 (Hepatitis B virus [6]): 4.58
Ratio [5]: 34.1
Ratio [7]: 6.1

SMILES: CCOC(=O)c1cc2c(CN(C)C)c(O)c(OC)cc2nc1CSc1ccccc1OC
pIC50 (Hepatitis B virus [2]): 4.69
CC50 at 216 h [1]: 58.5 µM
Ratio [4]: 2.9

SMILES: CCOC(=O)c1cc2c(Cn3ccnc3)c(O)c(OC)cc2nc1CSc1cccc(OC)c1
pIC50 (Hepatitis B virus [2]): 4.19
CC50 at 216 h [1]: 186 µM
Ratio [4]: 2.9
